Test results taken from ChEMBL document CHEMBL4725242, “Discovery of GS-9688 (Selgantolimod) as a Potent and Selective Oral Toll-Like Receptor 8 Agonist for the Treatment of Chronic Hepatitis B” (J Med Chem, 2020).

System: not listed separately
Experiment: Apparent permeability across apical to basolateral side in human Caco2 cells measured after 1 to 2 hrs by LC-MS/MS analysis
Settings: Caco-2

Row | Structure (SMILES) | Papp A→B
1 | CCCC[C@](C)(CO)Nc1nc(N)nc2cc(C)cnc12 | 31 ×10⁻⁶ cm/s

Species: Homo sapiens
Experiment: Selectivity ratio of EC50 for TLR7 in human cryopreserved PBMC assessed as induction of IFNalpha production to EC50 for TLR8 in human cryopreserved PBMC assessed as induction of IL-12p40 production
Settings: not given
Method in brief: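 Cryopreserved healthy-donor human PBMC, recovered 2 h at 37°C/5% CO2, then 100k cells/well in RPMI/10% FBS exposed 24 h at 37°C to a 10-point half-log dilution series (0.5% final DMSO). Supernatant IFNα-2a quantified by MSD electrochemiluminescence immunoassay. Normalized to 10 µM GS-9620 positive and DMSO negative controls; EC50 from 4-parameter logistic fit. For the ratio, divided by the IL-12p40 EC50 from the same PBMC screen.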

Row | Structure (SMILES) | Ratio EC50
2 | CCCC[C@](C)(CO)Nc1nc(N)nc2cc(C)cnc12 | > 185

System: not listed separately
Experiment: Dissociation constant, pKa of the compound
Format: physicochemical
Settings: not given

Row | Structure (SMILES) | pKa
3 | CCCC[C@](C)(CO)Nc1nc(N)nc2cc(C)cnc12 | 7.1
4 | CCCC[C@](C)(CO)Nc1nc(N)nc2cc(Cl)cnc12 | 6.4
5 | CCCC[C@H](CO)Nc1nc(N)nc2ccccc12 | 8.2
6 | CCCC[C@H](CO)Nc1nc(N)nc2cccnc12 | 6.8

Molecular target: T1, Toll-like receptor 7 (Homo sapiens, UniProt Q9NYK1)
T1 sequence (Q9NYK1 whole entry): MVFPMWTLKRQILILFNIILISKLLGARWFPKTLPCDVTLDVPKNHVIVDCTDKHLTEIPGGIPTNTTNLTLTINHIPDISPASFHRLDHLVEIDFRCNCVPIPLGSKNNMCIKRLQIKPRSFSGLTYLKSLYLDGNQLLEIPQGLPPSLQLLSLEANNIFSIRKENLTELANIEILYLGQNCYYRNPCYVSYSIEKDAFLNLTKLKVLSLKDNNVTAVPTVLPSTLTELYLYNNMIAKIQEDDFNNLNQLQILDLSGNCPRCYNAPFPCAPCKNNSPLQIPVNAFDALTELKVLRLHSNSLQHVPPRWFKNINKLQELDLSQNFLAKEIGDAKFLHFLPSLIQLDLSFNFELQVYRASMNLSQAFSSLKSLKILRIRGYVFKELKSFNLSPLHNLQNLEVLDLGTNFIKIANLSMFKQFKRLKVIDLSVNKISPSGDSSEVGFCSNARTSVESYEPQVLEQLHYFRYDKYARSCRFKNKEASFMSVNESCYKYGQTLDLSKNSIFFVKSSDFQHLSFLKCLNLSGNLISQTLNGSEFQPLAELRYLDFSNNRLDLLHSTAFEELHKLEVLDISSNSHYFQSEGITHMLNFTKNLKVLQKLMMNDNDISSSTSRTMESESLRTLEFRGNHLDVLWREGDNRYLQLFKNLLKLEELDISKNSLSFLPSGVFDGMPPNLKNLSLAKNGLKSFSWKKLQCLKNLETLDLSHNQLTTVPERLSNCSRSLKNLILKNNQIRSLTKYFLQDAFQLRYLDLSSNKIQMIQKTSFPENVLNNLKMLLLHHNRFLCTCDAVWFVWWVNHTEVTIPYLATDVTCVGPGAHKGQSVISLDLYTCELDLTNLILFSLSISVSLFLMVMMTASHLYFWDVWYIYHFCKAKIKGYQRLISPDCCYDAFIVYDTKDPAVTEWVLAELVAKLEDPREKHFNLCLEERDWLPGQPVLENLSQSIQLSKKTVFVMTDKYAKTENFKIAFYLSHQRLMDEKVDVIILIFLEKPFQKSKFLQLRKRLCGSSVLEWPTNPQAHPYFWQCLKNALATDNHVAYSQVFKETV
Experiment: Agonist activity at TLR7 in human cryopreserved PBMC assessed as induction of IFNalpha production measured after 24 hrs
Settings: not given
Method in brief: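 Cryopreserved healthy-donor human PBMC, recovered 2 h at 37°C/5% CO2, then 100k cells/well in RPMI/10% FBS exposed 24 h at 37°C to a 10-point half-log dilution series (0.5% final DMSO). Supernatant IFNα-2a quantified by MSD electrochemiluminescence immunoassay. For the ratio, divided by the IL-12p40 EC50 from the same PBMC screen.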

Row | Structure (SMILES) | EC50
7 | CCCC[C@@H](Nc1nc(N)nc2cccnc12)C(=O)NC | > 50 µM
8 | CCCC[C@@H](CO)Nc1nc(N)nc2cccnc12 | 0.91 µM
9 | CCC[C@@H](CO)Nc1nc(N)nc2cccnc12 | 2 µM
10 | CCCC[C@](C)(CO)Nc1nc(N)nc2cc(C)cnc12 | > 50 µM
11 | CCCCC[C@](C)(CO)Nc1nc(N)nc2cccnc12 | 20 µM
12 | CCC[C@](C)(CO)Nc1nc(N)nc2cccnc12 | > 50 µM
13 | CCCC[C@H](CO)Nc1cc(N)nc2ccccc12 | > 50 µM
14 | CCCCNc1nc(N)nc2cccnc12 | 2.2 µM
15 | CCCC[C@H](CN)Nc1nc(N)nc2cccnc12 | > 50 µM
16 | CCCC[C@](C)(CO[C@@H]1O[C@H](C(=O)O)[C@@H](O)[C@H](O)[C@H]1O)Nc1nc(N)nc2cc(F)cnc12 | > 50 µM
17 | CCCCCC[C@](C)(CO)Nc1nc(N)nc2cccnc12 | > 50 µM
18 | CCCC[C@](C)(CO)Nc1nc(N)nc2cc(Cl)cnc12 | > 42 µM
19 | CCCC[C@H](CO)Nc1nc(N)nc2ccccc12 | > 50 µM
20 | CCCC[C@H](CO)Nc1nc(N)nc2cccnc12 | > 50 µM

System: not listed separately
Experiment: Clearance in human hepatic microsomes at 2 uM measured up to 60 mins in presence of NADPH generating system by LC-MS/MS analysis
Format: ADME, Microsome
Settings: liver microsomes

Row | Structure (SMILES) | CLhep predicted at 2 µM
21 | CCCC[C@](C)(CO)Nc1nc(N)nc2cc(C)cnc12 | 8.33 mL/min/kg
22 | CCCC[C@](C)(CO)Nc1nc(N)nc2cc(Cl)cnc12 | 16.7 mL/min/kg

Molecular target: T2, Toll-like receptor 8 (Homo sapiens, UniProt Q9NR97)
T2 sequence (Q9NR97 whole entry): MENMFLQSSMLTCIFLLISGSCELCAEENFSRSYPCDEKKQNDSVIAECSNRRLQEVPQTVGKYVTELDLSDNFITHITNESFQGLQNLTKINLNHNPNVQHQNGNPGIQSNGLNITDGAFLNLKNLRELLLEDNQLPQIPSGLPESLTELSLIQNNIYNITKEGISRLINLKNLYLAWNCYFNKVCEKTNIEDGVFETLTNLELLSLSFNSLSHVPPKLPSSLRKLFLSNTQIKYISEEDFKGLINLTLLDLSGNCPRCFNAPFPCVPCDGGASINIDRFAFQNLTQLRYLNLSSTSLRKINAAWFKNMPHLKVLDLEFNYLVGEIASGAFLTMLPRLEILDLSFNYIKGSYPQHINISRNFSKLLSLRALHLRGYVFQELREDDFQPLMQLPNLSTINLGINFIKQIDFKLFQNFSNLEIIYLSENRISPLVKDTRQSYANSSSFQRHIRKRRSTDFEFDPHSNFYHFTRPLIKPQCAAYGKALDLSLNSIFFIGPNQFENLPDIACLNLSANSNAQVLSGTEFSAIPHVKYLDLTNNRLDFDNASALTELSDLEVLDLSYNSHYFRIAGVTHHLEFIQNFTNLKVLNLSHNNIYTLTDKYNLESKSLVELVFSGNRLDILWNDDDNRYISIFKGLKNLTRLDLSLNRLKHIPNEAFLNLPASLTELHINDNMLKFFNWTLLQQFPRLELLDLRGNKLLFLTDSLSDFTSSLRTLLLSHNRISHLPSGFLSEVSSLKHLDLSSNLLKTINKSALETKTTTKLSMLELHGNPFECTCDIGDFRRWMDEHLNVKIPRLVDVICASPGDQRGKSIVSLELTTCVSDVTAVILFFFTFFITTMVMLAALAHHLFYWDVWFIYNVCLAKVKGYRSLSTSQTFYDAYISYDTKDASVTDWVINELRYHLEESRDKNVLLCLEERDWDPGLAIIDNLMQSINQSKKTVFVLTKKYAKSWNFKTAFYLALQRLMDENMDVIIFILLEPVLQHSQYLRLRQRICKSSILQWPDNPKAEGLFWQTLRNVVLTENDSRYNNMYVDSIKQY
Experiment: Agonist activity at TLR8 in human cryopreserved PBMC assessed as induction of IL-12p40 production measured after 24 hrs
Settings: not given

Row | Structure (SMILES) | EC50
23 | CCCC[C@@H](Nc1nc(N)nc2cccnc12)C(=O)NC | > 50 µM
24 | CCCC[C@@H](CO)Nc1nc(N)nc2cccnc12 | 0.42 µM
25 | CCC[C@@H](CO)Nc1nc(N)nc2cccnc12 | 0.43 µM
26 | CCCC[C@](C)(CO)Nc1nc(N)nc2cc(C)cnc12 | 0.16 µM
27 | CCCCC[C@](C)(CO)Nc1nc(N)nc2cccnc12 | 0.58 µM
28 | CCC[C@](C)(CO)Nc1nc(N)nc2cccnc12 | 2.4 µM
29 | CCCC[C@H](CO)Nc1cc(N)nc2ccccc12 | > 50 µM
30 | CCCCNc1nc(N)nc2cccnc12 | 1.9 µM
31 | CCCC[C@H](CN)Nc1nc(N)nc2cccnc12 | 25 µM
32 | CCCC[C@](C)(CO[C@@H]1O[C@H](C(=O)O)[C@@H](O)[C@H](O)[C@H]1O)Nc1nc(N)nc2cc(F)cnc12 | > 50 µM
33 | CCCCCC[C@](C)(CO)Nc1nc(N)nc2cccnc12 | 10 µM
34 | CCCC[C@](C)(CO)Nc1nc(N)nc2cc(Cl)cnc12 | 0.27 µM
35 | CCCC[C@H](CO)Nc1nc(N)nc2ccccc12 | 1.84 µM
36 | CCCC[C@H](CO)Nc1nc(N)nc2cccnc12 | 0.79 µM

System: not listed separately
Experiment: Clearance in cynomolgus monkey hepatic microsomes at 2 uM measured up to 60 mins in presence of NADPH generating system by LC-MS/MS analysis
Format: ADME, Macaca fascicularis, Microsome
Settings: liver microsomes

Row | Structure (SMILES) | CLhep predicted at 2 µM
37 | CCCC[C@](C)(CO)Nc1nc(N)nc2cc(C)cnc12 | 25 mL/min/kg
38 | CCCC[C@](C)(CO)Nc1nc(N)nc2cc(Cl)cnc12 | 23.3 mL/min/kg

System: not listed separately
Experiment: Cytotoxicity against human MT4 cells assessed as reduction in cell viability measured after 4 to 5 days by celltiter-glo assay
Format: cell-based
Settings: time 4-5 day

Row | Structure (SMILES) | CC50
39 | CCCC[C@](C)(CO)Nc1nc(N)nc2cc(C)cnc12 | 23 µM
40 | CCCCC[C@](C)(CO)Nc1nc(N)nc2cccnc12 | 17 µM
41 | CCC[C@](C)(CO)Nc1nc(N)nc2cccnc12 | > 50 µM
42 | CCCC[C@](C)(CO[C@@H]1O[C@H](C(=O)O)[C@@H](O)[C@H](O)[C@H]1O)Nc1nc(N)nc2cc(F)cnc12 | > 50 µM
43 | CCCCCC[C@](C)(CO)Nc1nc(N)nc2cccnc12 | 3.6 µM
44 | CCCC[C@](C)(CO)Nc1nc(N)nc2cc(Cl)cnc12 | 22 µM
45 | CCCC[C@H](CO)Nc1nc(N)nc2cccnc12 | 7.8 µM

System: not listed separately
Experiment: Clearance in rat hepatic microsomes at 2 uM measured up to 60 mins in presence of NADPH generating system by LC-MS/MS analysis
Format: ADME, Microsome
Settings: liver microsomes

Row | Structure (SMILES) | CLhep predicted at 2 µM
46 | CCCC[C@](C)(CO)Nc1nc(N)nc2cc(C)cnc12 | 63.3 mL/min/kg
47 | CCCC[C@](C)(CO)Nc1nc(N)nc2cc(Cl)cnc12 | 56.7 mL/min/kg

System: not listed separately
Experiment: Apparent permeability across basolateral to apical side in human Caco2 cells measured after 1 to 2 hrs by LC-MS/MS analysis
Settings: Caco-2

Row | Structure (SMILES) | Papp B→A
48 | CCCC[C@](C)(CO)Nc1nc(N)nc2cc(C)cnc12 | 29 ×10⁻⁶ cm/s

System: not listed separately
Experiment: Selectivity index, ratio of CC50 for human MT4 cells to EC50 for TLR8 in human cryopreserved PBMC assessed as induction of IL-12p40 production
Settings: not given

Row | Structure (SMILES) | Ratio CC50/EC50
49 | CCCC[C@](C)(CO)Nc1nc(N)nc2cc(C)cnc12 | 144
50 | CCCCC[C@](C)(CO)Nc1nc(N)nc2cccnc12 | 29
51 | CCC[C@](C)(CO)Nc1nc(N)nc2cccnc12 | >21
52 | CCCCCC[C@](C)(CO)Nc1nc(N)nc2cccnc12 | 0.4
53 | CCCC[C@H](CO)Nc1nc(N)nc2cccnc12 | 10

System: not listed separately
Experiment: Clearance in dog hepatic microsomes at 2 uM measured up to 60 mins in presence of NADPH generating system by LC-MS/MS analysis
Format: ADME, Canis lupus familiaris, Microsome
Settings: liver microsomes

Row | Structure (SMILES) | CLhep predicted at 2 µM
54 | CCCC[C@](C)(CO)Nc1nc(N)nc2cc(C)cnc12 | 18.3 mL/min/kg
55 | CCCC[C@](C)(CO)Nc1nc(N)nc2cc(Cl)cnc12 | 30 mL/min/kg
